Values joined by “and” are separate entries in the source; they are usually repeats but may differ in a detail not shown here. Equal entries are not always repeated.
System: HEK-293T
Test: Multiplex assay against HEK293T
Format: toxicity, cell-based
Conditions: human
Method in brief: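 At seeding, live cells were stained with Hoechst33342, BioTracker Green Microtubule Cytoskeleton Dye, MitoTracker Red and Annexin V Alexa Fluor 680. After compound addition they were imaged on a CQ1 microscope at 37°C and 5% CO2, and CellPathfinder machine-learning gating sorted them into Hoechst high-intensity objects or normal cells, with normal cells further split into healthy, pyknosed or fragmented nuclei and pyknosed cells into mitotic or apoptotic. Tubulin, mitochondrial-mass and membrane-permeability phenotypes are given as per cents of cells with healthy nuclei.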

[1] = 12 h, 1 µM, compound concentration 1 uM
[2] = 12 h, 10 µM, compound concentration 10 uM
[3] = 24 h, 1 µM, compound concentration 1 uM
[4] = 24 h, 10 µM, compound concentration 10 uM
[5] = 48 h, 1 µM, compound concentration 1 uM
[6] = 48 h, 10 µM, compound concentration 10 uM

## Cc1cc(O)c(-c2ccc([C@@H](C)CN(C)C)cc2)c2c1[nH]c(=O)c1sccc12
[1]
  Population Membrane Permeable-Phenotype (%): 0% and 1% and 7.14%
  Population Mitotic Cells (%): 88.89% [middle of 4 runs]
  Population Normal (%): 72% and 71% and 100%
  Population Tubulin-Different-Phenotype (%): 74% [middle of 4 runs]
  Total Cell Count: 209 and 207 and 208 and 140
[2]
  Population Fragmented Nuclei (%): 6% and 7% and 2.23% and 0.71%
  Population Membrane Permeable-Phenotype (%): 0% and 2.04% and 9.09%
  Population Mitotic Cells (%): 62.79% [middle of 4 runs]
  Population Normal (%): 58% and 71% and 100%
  Population Pyknosed Nuclei (%): 75.89% [middle of 4 runs]
  Population Tubulin-Different-Phenotype (%): 60% and 72% and 75.51% and 63.64%
  Total Cell Count: 268 and 195 and 224 and 141
[3]
  Population Apoptotic (%): 65% and 68% and 44.06% and 39.32%
  Population Fragmented Nuclei (%): 9% and 2.63% and 2.94%
  Population Hoechst High Intensity Objects (%): 21% and 1.72% and 0%
  Population Membrane Permeable-Phenotype (%): 0% and 6.67%
  Population Mitochondria Different-Phenotype (%): 89% [middle of 4 runs]
  Population Mitotic Cells (%): 34% and 31% and 55.94% and 60.68%
  Population Normal (%): 78% and 98.28% and 100%
  Population Tubulin-Different-Phenotype (%): 67% [middle of 4 runs]
  Total Cell Count: 230 and 205 and 232 and 136
[4]
  Population Apoptotic (%): 73% and 85% and 61.29% and 65.71%
  Population Fragmented Nuclei (%): 8% and 7% and 0.96% and 1.33%
  Population Membrane Permeable-Phenotype (%): 1.92% [middle of 4 runs]
  Population Mitochondria Different-Phenotype (%): 92% [middle of 4 runs]
  Population Mitotic Cells (%): 34.29% [middle of 4 runs]
  Population Normal (%): 63% and 74% and 99.52% and 100%
  Population Tubulin-Different-Phenotype (%): 70% and 80% and 96.15% and 62.5%
  Total Cell Count: 290 and 203 and 210 and 150
[5]
  Population Apoptotic (%): 86% and 69% and 73.55% and 70.43%
  Population Hoechst High Intensity Objects (%): 24% [middle of 4 runs]
  Population Membrane Permeable-Phenotype (%): 0%
  Population Mitochondria Different-Phenotype (%): 90% and 96% and 92% and 88.89%
  Population Mitotic Cells (%): 29.57% [middle of 4 runs]
  Population Normal (%): 75% and 74% and 99.03% and 100%
  Population Tubulin-Different-Phenotype (%): 76% and 70% and 42.67% and 77.78%
  Total Cell Count: 249 and 212 and 206 and 135
[6]
  Population Apoptotic (%): 86% and 87% and 92.81% and 91.73%
  Population Fragmented Nuclei (%): 13% [middle of 4 runs]
  Population Membrane Permeable-Phenotype (%): 1% and 0% and 1.56%
  Population Mitochondria Different-Phenotype (%): 92% and 100% and 87.5%
  Population Mitotic Cells (%): 13% and 12% and 7.19% and 8.27%
  Population Normal (%): 59% and 65% and 99.52% and 100%
  Population Tubulin-Different-Phenotype (%): 54% and 73% and 90.62% and 87.5%
  Total Cell Count: 223 [middle of 4 runs]

## CC/C(=C(\c1ccc(O)cc1)c1ccc(OCCN(C)C)cc1)c1ccccc1 [AFIMOXIFENE]
[1]
  Population Apoptotic (%): 6.54% and 11.93%
  Population Fragmented Nuclei (%): 0.55% and 3.45%
  Population Healthy Nuclei (%): 57.18% and 21.38%
  Population Hoechst High Intensity Objects (%): 0.28% and 0%
  Population Membrane Permeable-Phenotype (%): 0.48% and 0%
  Population Mitochondria Different-Phenotype (%): 43.96% and 29.03%
  Population Mitotic Cells (%): 93.46% and 88.07%
  Population Normal (%): 99.72% and 100%
  Population Pyknosed Nuclei (%): 42.27% and 75.17%
  Total Cell Count: 363 and 145
[2]
  Population Apoptotic (%): 25.32% and 29.82%
  Population Fragmented Nuclei (%): 2.69% and 7.52%
  Population Hoechst High Intensity Objects (%): 0%
  Population Mitochondria Different-Phenotype (%): 25.19% and 44.44%
  Population Mitotic Cells (%): 74.68% and 70.18%
  Population Normal (%): 100%
  Population Pyknosed Nuclei (%): 53.2% and 85.71%
  Population Tubulin-Different-Phenotype (%): 8.4% and 22.22%
  Total Cell Count: 297 and 133
[3]
  Population Apoptotic (%): 8.84% and 19.33%
  Population Fragmented Nuclei (%): 1.87% and 0.54%
  Population Healthy Nuclei (%): 75.2% and 35.48%
  Population Hoechst High Intensity Objects (%): 0%
  Population Membrane Permeable-Phenotype (%): 1.45% and 3.03%
  Population Mitochondria Different-Phenotype (%): 15.56% and 16.67%
  Population Mitotic Cells (%): 91.16% and 80.67%
  Population Normal (%): 100%
  Population Pyknosed Nuclei (%): 22.93% and 63.98%
  Population Tubulin-Different-Phenotype (%): 15.56% and 13.64%
[4]
  Population Apoptotic (%): 49.01% and 63.64%
  Population Fragmented Nuclei (%): 2.59% and 6.2%
  Population Hoechst High Intensity Objects (%): 0%
  Population Membrane Permeable-Phenotype (%): 0.44% and 4.55%
  Population Mitochondria Different-Phenotype (%): 40.44% and 36.36%
  Population Mitotic Cells (%): 50.99% and 36.36%
  Population Normal (%): 100%
  Population Pyknosed Nuclei (%): 39.12% and 76.74%
  Population Tubulin-Different-Phenotype (%): 28.44% and 27.27%
  Total Cell Count: 386 and 129
[5]
  Population Apoptotic (%): 7.69% and 13.19%
  Population Fragmented Nuclei (%): 1.84% and 1.61%
  Population Healthy Nuclei (%): 85.71% and 61.85%
  Population Hoechst High Intensity Objects (%): 0% and 0.8%
  Population Membrane Permeable-Phenotype (%): 6.52% and 3.25%
  Population Mitochondria Different-Phenotype (%): 18.34% and 27.92%
  Population Mitotic Cells (%): 92.31% and 86.81%
  Population Normal (%): 100% and 99.2%
  Population Pyknosed Nuclei (%): 12.45% and 36.55%
[6]
  Population Apoptotic (%): 39.87% and 62.5%
  Population Fragmented Nuclei (%): 2.24% and 6.98%
  Population Healthy Nuclei (%): 66.53% and 24.81%
  Population Hoechst High Intensity Objects (%): 0.2% and 0%
  Population Membrane Permeable-Phenotype (%): 3.37% and 9.38%
  Population Mitochondria Different-Phenotype (%): 77.3% and 65.62%
  Population Mitotic Cells (%): 60.13% and 37.5%
  Population Normal (%): 99.8% and 100%
  Population Pyknosed Nuclei (%): 31.22% and 68.22%

## O=c1cccc2n1C[C@@H]1CNC[C@H]2C1 [CYTISINICLINE]
[1]
  Population Apoptotic (%): 13.38% and 21.1%
  Population Fragmented Nuclei (%): 1.29% and 6.54%
  Population Healthy Nuclei (%): 52.75% and 22.22%
  Population Hoechst High Intensity Objects (%): 0.64% and 0%
  Population Membrane Permeable-Phenotype (%): 0.61% and 0%
  Population Mitochondria Different-Phenotype (%): 39.26% and 17.65%
  Population Mitotic Cells (%): 86.62% and 78.9%
  Population Normal (%): 99.36% and 100%
  Population Pyknosed Nuclei (%): 45.95% and 71.24%
  Total Cell Count: 311 and 153
[2]
  Population Apoptotic (%): 15.45% and 10.14%
  Population Fragmented Nuclei (%): 3.17% and 4.62%
  Population Hoechst High Intensity Objects (%): 0%
  Population Membrane Permeable-Phenotype (%): 0.66% and 0%
  Population Mitochondria Different-Phenotype (%): 17.11% and 7.41%
  Population Mitotic Cells (%): 84.55% and 89.86%
  Population Normal (%): 100%
  Population Pyknosed Nuclei (%): 43.31% and 79.77%
  Total Cell Count: 284 and 173
[3]
  Population Apoptotic (%): 15.52% and 25.56%
  Population Fragmented Nuclei (%): 1.39% and 3.33%
  Population Healthy Nuclei (%): 75.5% and 36.67%
  Population Hoechst High Intensity Objects (%): 0.2% and 0%
  Population Membrane Permeable-Phenotype (%): 1.32% and 5.45%
  Population Mitochondria Different-Phenotype (%): 17.41% and 14.55%
  Population Mitotic Cells (%): 84.48% and 74.44%
  Population Normal (%): 99.8% and 100%
  Population Pyknosed Nuclei (%): 23.11% and 60%
  Population Tubulin-Different-Phenotype (%): 11.08% and 16.36%
[4]
  Population Apoptotic (%): 18.82% and 14.41%
  Population Fragmented Nuclei (%): 2.13% and 5.14%
  Population Healthy Nuclei (%): 81.43% and 42.99%
  Population Hoechst High Intensity Objects (%): 0%
  Population Membrane Permeable-Phenotype (%): 0.24% and 0%
  Population Mitochondria Different-Phenotype (%): 15.44% and 7.61%
  Population Mitotic Cells (%): 81.18% and 85.59%
  Population Normal (%): 100%
  Population Tubulin-Different-Phenotype (%): 7.6% and 1.09%
  Total Cell Count: 517 and 214
[5]
  Population Fragmented Nuclei (%): 2.45% and 3.98%
  Population Healthy Nuclei (%): 88.37% and 61.69%
  Population Hoechst High Intensity Objects (%): 0%
  Population Membrane Permeable-Phenotype (%): 2.27% and 1.61%
  Population Mitochondria Different-Phenotype (%): 16.42% and 20.97%
  Population Mitotic Cells (%): 94.29% and 66.67%
  Population Normal (%): 100%
[6]
  Population Apoptotic (%): 9.77% and 19.7%
  Population Fragmented Nuclei (%): 5.36% and 2.25%
  Population Healthy Nuclei (%): 85.61% and 79.15%
  Population Hoechst High Intensity Objects (%): 0.14% and 0%
  Population Membrane Permeable-Phenotype (%): 5.39% and 1.78%
  Population Mitochondria Different-Phenotype (%): 8.88% and 16.01%
  Population Mitotic Cells (%): 90.23% and 80.3%
  Population Normal (%): 99.86% and 100%
  Population Pyknosed Nuclei (%): 9.03% and 18.59%

From ChEMBL document CHEMBL5724801, “EUbOPEN Chemogenomics Library - Multiplex” (2024)
